The target of assay [1] is Mixed lineage kinase domain-like protein (Homo sapiens, UniProt Q8NB16). In words: Inhibition of MLKL in human HeLa cells lysate pre incubated for 15 mins followed by ADP acyl phosphate probe addition and measured after 10 mins by LC-MS/MS analysis. It is filed as subcellular.
Assay [2] in a line: Inhibition of PCTAIRE2/ICK in human HeLa cells lysate at 2 uM pre incubated for 15 mins followed by ADP acyl phosphate probe addition and measured after 10 mins by LC-MS/MS analysis relative to control. The note with it: 25 min, condition cancer.
The next assay deals with AMPK alpha1/alpha2 (Homo sapiens, UniProt P54646+Q13131). In words: Inhibition of AMPKalpha1/2 in human HeLa cells lysate at 50 uM pre incubated for 15 mins followed by ATP acyl phosphate probe addition and measured after 10 mins by LC-MS/MS analysis relative to control. It is filed as subcellular. The following applies: time 25.0 min. In outline:
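HeLa cell lysates (5 mg/mL total protein) were preincubated with inhibitor at 0, 0.8, 2, 10 or 50 μM for 15 min. ATP or ADP acylphosphate probe was then added (5 μM final) for 10 min, and reactions were stopped with urea. Up to four fragment ions per kinase probe-peptide were quantified by targeted MS. % inhibition was taken relative to untreated lysate. Run in duplicate.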

In assay [3] the target is T1, Serine/threonine-protein kinase Sgk3 (Homo sapiens) (UniProt Q96BR1).
T1 sequence (whole entry): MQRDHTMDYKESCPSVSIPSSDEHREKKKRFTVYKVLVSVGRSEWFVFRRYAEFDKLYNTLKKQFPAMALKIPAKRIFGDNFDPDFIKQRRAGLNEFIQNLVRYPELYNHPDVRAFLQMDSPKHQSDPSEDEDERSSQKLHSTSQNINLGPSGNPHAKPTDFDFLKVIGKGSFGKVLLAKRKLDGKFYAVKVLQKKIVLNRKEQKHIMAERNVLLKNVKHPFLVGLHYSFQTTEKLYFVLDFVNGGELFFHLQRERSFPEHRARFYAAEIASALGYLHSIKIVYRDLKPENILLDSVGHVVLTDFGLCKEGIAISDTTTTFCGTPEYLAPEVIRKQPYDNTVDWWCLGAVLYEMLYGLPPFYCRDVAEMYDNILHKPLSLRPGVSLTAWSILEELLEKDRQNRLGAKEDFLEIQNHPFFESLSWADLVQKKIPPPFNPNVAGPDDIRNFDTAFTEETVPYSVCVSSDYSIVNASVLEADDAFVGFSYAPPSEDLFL
In words: Inhibition of SGK3 in human HeLa cells lysate at 50 uM pre incubated for 15 mins followed by ATP acyl phosphate probe addition and measured after 10 mins by LC-MS/MS analysis relative to control. It is filed as subcellular. The note with it: time 25.0 min.

Assay [4] deals with T2, Aurora kinase A (Homo sapiens) (UniProt O14965).
T2 sequence (whole entry): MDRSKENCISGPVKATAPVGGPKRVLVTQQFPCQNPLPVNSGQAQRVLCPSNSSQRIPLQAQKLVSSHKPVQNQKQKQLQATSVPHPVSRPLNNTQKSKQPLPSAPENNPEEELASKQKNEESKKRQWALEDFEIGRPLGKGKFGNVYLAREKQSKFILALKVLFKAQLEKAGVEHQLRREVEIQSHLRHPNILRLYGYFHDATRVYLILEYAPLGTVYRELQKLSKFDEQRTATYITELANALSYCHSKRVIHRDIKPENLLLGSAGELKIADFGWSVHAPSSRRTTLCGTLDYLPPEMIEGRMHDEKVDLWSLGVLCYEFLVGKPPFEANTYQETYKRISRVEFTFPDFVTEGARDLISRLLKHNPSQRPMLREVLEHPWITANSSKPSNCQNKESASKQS
In words: Inhibition of AurA in human HeLa cells lysate at 10 uM pre incubated for 15 mins followed by ATP acyl phosphate probe addition and measured after 10 mins by LC-MS/MS analysis relative to control. It counts as subcellular. The note with it: time 25.0 min. The essentials:
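KiNativ-type profiling in HeLa lysate (5 mg/mL total protein). Lysate preincubated 15 min with inhibitor at 50, 10, 2, 0.8 or 0 μM, then ATP or ADP acylphosphate probe added (5 μM final) for 10 min. Reaction stopped with urea and analysed by targeted MS, using up to four fragment ions per kinase peptide-probe conjugate. % inhibition calculated against untreated lysate. Duplicate reactions.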

For assay [5], the target named is Cyclin-dependent kinase 7 (Homo sapiens, UniProt P50613). Kind of assay: Inhibition of CDK7 in human HeLa cells lysate pre incubated for 15 mins followed by ATP acyl phosphate probe addition and measured after 10 mins by LC-MS/MS analysis. It is filed as subcellular. In outline:
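KiNativ profiling in HeLa lysate (5 mg/mL total protein). Lysate incubated 15 min with inhibitor at 50, 10, 2, 0.8 or 0 μM. ATP or ADP acylphosphate probe then added (5 μM final) and reacted 10 min. Reaction stopped with urea and analysed by targeted MS, using up to four fragment ions per kinase peptide-probe conjugate. % inhibition taken against untreated lysate. Run in duplicate.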

In assay [6] the target is Mitogen-activated protein kinase 3 (Homo sapiens, UniProt P27361). In words: Inhibition of ERK1 in human HeLa cells lysate pre incubated for 15 mins followed by ATP acyl phosphate probe addition and measured after 10 mins by LC-MS/MS analysis. It counts as subcellular.
The target in assay [7] is Ribosomal protein S6 kinase alpha-5 (Homo sapiens, UniProt O75582). In words: Inhibition of MSK1 domain 1 in human HeLa cells lysate at 50 uM pre incubated for 15 mins followed by ATP acyl phosphate probe addition and measured after 10 mins by LC-MS/MS analysis relative to control. The following applies: time 25.0 min. It counts as subcellular.
For assay [8], the target named is Mitogen-activated protein kinase kinase kinase 2 (Homo sapiens) (UniProt Q9Y2U5). In words: Inhibition of MAP3K2 in human HeLa cells lysate at 50 uM pre incubated for 15 mins followed by ADP acyl phosphate probe addition and measured after 10 mins by LC-MS/MS analysis relative to control. It is filed as subcellular. The note with it: time 25.0 min.
Assay [9] concerns the target Serine/threonine-protein kinase/endoribonuclease IRE1 (Homo sapiens, UniProt O75460). Kind of assay: Inhibition of IRE1 in human HeLa cells lysate pre incubated for 15 mins followed by ADP acyl phosphate probe addition and measured after 10 mins by LC-MS/MS analysis. It counts as subcellular.
The target of assay [10] is T1, Serine/threonine-protein kinase Sgk3 (Homo sapiens). Kind of assay: Inhibition of SGK3 in human HeLa cells lysate at 2 uM pre incubated for 15 mins followed by ADP acyl phosphate probe addition and measured after 10 mins by LC-MS/MS analysis relative to control. The following applies: time 25.0 min. It counts as subcellular.
The next assay concerns the target Focal adhesion kinase 1 (Homo sapiens, UniProt Q05397). In words: Inhibition of FAK in human HeLa cells lysate at 50 uM pre incubated for 15 mins followed by ADP acyl phosphate probe addition and measured after 10 mins by LC-MS/MS analysis relative to control. The note with it: time 25.0 min. It is filed as subcellular.
Assay [11] can be described thus: Inhibition of MSK1/2 domain 1 in human HeLa cells lysate at 50 uM pre incubated for 15 mins followed by ATP acyl phosphate probe addition and measured after 10 mins by LC-MS/MS analysis relative to control. The note with it: 25 min, condition cancer.
Another assay relates to Lewis lung carcinoma. In words: Antitumor activity against mouse LL2 cells allografted in C57Bl/6 mouse assessed as decrease in BrdU incorporation in cell nuclei in tumor at 50 mg/kg, ip by fluorescence microscopic analysis. It counts as functional, organism-based. The essentials:
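HeLa or LL/2 tumor sections from treated and control xenograft mice were stained with anti-BrdU antibody and DAPI and imaged by fluorescence microscopy. n = 6 mice, 9 slices.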

The target in assay [12] is Serine/threonine-protein kinase TAO2 (Homo sapiens, UniProt Q9UL54). In words: Inhibition of TAO2 in human HeLa cells lysate pre incubated for 15 mins followed by ATP acyl phosphate probe addition and measured after 10 mins by LC-MS/MS analysis. It counts as subcellular.

Molecules are shown by their SMILES. Calls of active or inactive are those of the source. The calls are words filed in the database; no cut-off is given here.

Sequence of Mitogen-activated protein kinase 3 (P27361 whole entry, the tested form may be a part): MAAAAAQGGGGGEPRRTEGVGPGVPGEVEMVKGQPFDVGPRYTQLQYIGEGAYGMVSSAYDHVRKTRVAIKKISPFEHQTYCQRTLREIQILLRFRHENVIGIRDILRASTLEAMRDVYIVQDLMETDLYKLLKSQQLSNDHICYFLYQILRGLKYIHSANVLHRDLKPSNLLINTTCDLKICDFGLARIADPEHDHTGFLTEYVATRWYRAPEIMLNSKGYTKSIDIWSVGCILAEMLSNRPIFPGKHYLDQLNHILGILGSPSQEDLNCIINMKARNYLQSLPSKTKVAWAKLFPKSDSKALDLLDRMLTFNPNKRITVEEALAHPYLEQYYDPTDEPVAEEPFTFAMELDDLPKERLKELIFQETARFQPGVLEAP
Sequence of Serine/threonine-protein kinase TAO2 (Q9UL54 whole entry): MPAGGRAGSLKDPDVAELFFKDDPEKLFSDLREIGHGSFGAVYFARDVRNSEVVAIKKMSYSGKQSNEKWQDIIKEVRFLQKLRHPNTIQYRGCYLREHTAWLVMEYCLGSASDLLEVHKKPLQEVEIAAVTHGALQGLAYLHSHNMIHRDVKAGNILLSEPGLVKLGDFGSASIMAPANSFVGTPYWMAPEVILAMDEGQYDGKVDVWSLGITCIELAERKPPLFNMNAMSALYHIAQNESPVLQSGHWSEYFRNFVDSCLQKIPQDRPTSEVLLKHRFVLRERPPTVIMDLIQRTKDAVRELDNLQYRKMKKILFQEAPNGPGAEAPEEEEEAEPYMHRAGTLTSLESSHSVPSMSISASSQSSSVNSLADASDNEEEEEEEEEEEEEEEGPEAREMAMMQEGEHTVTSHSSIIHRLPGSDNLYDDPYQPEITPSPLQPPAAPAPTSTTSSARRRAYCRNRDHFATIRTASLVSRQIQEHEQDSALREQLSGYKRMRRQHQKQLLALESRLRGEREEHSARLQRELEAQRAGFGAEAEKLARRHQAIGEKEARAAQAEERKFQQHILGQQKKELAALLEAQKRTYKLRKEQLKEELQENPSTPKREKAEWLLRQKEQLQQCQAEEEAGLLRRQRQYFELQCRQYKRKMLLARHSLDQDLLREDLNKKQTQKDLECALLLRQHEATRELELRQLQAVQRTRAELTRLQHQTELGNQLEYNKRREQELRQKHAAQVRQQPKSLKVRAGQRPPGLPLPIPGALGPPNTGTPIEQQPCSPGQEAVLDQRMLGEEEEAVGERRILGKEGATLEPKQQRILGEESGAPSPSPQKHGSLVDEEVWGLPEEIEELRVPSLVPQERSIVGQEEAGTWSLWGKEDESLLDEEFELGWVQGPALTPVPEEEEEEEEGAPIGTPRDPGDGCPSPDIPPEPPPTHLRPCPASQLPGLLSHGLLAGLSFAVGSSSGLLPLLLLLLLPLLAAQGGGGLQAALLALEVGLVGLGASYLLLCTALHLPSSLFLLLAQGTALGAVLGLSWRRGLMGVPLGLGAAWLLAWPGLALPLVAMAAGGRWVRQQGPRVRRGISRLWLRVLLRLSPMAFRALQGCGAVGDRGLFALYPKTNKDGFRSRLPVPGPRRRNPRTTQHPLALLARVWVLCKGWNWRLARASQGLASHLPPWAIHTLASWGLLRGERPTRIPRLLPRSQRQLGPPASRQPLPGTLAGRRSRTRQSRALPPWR
Sequence of Cyclin-dependent kinase 7 (P50613 whole entry, the tested form may be a part): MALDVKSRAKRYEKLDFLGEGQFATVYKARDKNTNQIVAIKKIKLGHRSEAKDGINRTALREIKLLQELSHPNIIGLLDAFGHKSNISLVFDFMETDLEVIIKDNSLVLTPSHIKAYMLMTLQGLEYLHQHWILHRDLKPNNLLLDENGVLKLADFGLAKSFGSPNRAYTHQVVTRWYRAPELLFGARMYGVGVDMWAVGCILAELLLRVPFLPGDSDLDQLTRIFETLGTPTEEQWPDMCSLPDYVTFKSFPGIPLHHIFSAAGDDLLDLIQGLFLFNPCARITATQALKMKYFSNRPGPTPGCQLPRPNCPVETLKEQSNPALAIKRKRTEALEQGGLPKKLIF
Sequence of AMPK alpha1/alpha2 (P54646 whole entry, looked up, the tested form may be a part): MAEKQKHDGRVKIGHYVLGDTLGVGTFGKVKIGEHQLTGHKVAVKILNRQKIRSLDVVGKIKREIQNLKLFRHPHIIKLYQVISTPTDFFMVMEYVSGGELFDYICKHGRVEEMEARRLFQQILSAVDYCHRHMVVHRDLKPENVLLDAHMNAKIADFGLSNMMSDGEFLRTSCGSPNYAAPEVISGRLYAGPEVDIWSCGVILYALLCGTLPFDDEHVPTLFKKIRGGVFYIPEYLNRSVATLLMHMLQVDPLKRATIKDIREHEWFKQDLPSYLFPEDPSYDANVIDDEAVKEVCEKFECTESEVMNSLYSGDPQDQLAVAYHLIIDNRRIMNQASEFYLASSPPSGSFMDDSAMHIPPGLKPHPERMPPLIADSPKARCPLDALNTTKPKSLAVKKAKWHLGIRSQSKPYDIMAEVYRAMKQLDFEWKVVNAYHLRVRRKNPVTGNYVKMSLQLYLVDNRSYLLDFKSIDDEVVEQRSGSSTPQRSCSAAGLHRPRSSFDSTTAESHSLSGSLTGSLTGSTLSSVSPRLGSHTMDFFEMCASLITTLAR
Sequence of AMPK alpha1/alpha2 (Q13131 whole entry, looked up, the tested form may be a part): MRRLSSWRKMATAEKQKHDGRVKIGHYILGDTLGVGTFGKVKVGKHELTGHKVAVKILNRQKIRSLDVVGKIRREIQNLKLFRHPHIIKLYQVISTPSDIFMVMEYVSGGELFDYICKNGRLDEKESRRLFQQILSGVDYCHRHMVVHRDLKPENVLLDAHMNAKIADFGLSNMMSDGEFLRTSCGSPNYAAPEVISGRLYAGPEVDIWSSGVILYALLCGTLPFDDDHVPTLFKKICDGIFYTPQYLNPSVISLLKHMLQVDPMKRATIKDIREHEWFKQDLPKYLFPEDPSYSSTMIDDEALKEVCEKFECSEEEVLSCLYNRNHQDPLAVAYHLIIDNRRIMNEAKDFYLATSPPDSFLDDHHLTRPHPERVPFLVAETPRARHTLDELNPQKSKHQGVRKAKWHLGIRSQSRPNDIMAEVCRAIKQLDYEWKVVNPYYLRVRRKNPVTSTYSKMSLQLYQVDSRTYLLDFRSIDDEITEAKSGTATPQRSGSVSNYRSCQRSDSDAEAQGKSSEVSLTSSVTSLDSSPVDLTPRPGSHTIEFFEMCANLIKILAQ
Sequence of Mitogen-activated protein kinase kinase kinase 2 (Homo sapiens) (Q9Y2U5 whole entry): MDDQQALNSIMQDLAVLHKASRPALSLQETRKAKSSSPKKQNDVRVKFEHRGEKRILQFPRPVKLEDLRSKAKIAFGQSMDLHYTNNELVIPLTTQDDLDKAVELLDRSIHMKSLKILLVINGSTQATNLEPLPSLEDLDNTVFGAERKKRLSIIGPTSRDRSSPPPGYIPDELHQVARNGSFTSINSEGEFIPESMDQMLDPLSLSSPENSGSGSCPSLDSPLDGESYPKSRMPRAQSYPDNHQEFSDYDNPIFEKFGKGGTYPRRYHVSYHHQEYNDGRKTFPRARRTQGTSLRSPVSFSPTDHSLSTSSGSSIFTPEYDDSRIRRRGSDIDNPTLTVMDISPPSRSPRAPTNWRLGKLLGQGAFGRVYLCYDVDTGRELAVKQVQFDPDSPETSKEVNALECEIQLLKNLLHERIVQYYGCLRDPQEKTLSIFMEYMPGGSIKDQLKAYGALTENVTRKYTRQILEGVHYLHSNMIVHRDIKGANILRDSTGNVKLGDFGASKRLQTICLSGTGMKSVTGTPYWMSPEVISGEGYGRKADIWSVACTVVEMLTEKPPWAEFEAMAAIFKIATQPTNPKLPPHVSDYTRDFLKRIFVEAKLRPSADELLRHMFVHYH
Sequence of Focal adhesion kinase 1 (Q05397 2-1052 limits assumed): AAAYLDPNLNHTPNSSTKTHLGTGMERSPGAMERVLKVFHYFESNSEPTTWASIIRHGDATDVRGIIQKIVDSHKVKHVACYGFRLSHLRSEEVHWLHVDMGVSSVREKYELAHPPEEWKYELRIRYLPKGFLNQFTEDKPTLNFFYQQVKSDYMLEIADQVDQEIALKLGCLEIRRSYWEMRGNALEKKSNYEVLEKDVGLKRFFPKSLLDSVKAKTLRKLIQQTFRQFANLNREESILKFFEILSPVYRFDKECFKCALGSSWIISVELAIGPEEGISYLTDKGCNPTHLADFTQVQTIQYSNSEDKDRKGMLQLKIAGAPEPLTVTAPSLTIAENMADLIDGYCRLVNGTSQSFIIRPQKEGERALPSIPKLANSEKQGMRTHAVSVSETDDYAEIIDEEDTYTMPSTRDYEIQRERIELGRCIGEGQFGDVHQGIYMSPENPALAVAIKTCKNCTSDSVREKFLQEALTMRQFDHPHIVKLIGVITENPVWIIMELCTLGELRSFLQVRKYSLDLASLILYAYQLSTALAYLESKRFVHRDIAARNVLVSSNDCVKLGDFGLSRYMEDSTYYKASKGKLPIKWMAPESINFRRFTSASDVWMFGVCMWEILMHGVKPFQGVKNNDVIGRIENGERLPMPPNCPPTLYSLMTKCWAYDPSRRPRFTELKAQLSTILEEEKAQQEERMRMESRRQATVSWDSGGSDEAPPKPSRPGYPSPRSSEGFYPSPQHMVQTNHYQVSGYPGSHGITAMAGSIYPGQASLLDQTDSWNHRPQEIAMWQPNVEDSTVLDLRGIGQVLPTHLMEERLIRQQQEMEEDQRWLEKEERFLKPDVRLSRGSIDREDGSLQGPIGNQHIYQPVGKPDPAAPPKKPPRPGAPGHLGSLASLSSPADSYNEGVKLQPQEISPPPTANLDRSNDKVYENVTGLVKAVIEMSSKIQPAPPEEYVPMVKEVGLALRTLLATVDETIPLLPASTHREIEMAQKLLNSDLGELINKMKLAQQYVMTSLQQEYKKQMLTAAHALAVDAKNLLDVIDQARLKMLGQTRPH

Broadly, the IC50 is the concentration at which inhibition is half-maximal. Higher therefore signals weaker potency. Usually inhibition stands for the change of the read-out against control, counted positive when it falls. In the case of `CCOc1cc(N2CCC(O)CC2)ccc1Nc1ncc2c(n1)N(C)c1ccccc1C(=O)N2C`, the IC50 in assay [1], in assay [5], in assay [6], in assay [9] and in [12] was over 50 µM throughout. Moreover, in assay [2], the inhibition at 2 µM is 1.2%. The inhibition on AMPK alpha1/alpha2 was 32%; in [3], -0.9%; in [4], 2.3%; in assay [7], 4.6%; in assay [8], 3.7%; in [10] it was 16.6%. Moreover, on Focal adhesion kinase 1, the inhibition turned out to be 58.1%. In addition, in [11], the inhibition at 50 µM is -21.5%. The result in the assay with Lewis lung carcinoma was Active.
